ChEMBL document CHEMBL1151774, “Synthesis and biological evaluation of new N-linked 5-triazolylmethyl oxazolidinones” (Eur J Med Chem, 2008)
≈ marks a conversion by molar mass, not a printed value.

Key:
Staphylococcus aureus [1] = experiment: Antimicrobial activity against Staphylococcus aureus ATCC 29213 after 16 to 18 hrs by agar dilution method; assay type: functional
Staphylococcus aureus [2] = experiment: Antimicrobial activity against methicillin-resistant Staphylococcus aureus after 16 to 18 hrs by agar dilution method; assay type: functional
Staphylococcus aureus [3] = experiment: Antimicrobial activity against methicillin-susceptible Staphylococcus aureus after 16 to 18 hrs by agar dilution method; assay type: functional
Enterococcus faecalis = experiment: Antimicrobial activity against Enterococcus faecalis after 16 to 18 hrs by agar dilution method; assay type: functional
Streptococcus pneumoniae = experiment: Antimicrobial activity against sStreptococcus pneumoniae after 16 to 18 hrs by agar dilution method; assay type: functional
Staphylococcus aureus [4] = experiment: Antimicrobial activity against methicillin-resistant Staphylococcus aureus 05-2 infected in po dosed KunMing SPF mouse; assay type: functional
In short: (§1)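 Mice given a lethal systemic infection by intraperitoneal injection of the MLD inoculum of MRSA 05-2. Compound dosed orally or by i.v. injection in 0.9% NaCl immediately and 4 h post-infection. ED50 (dose curing 50% of infected mice) calculated by the Bliss method on day 7 post-infection, with 95% confidence ranges.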

Staphylococcus aureus [5] = experiment: Antimicrobial activity against methicillin-resistant Staphylococcus aureus 05-2 infected in iv dosed KunMing SPF mouse; assay type: functional; in short: as §1
[6] = Tmax in Sprague-Dawley rat at 50 mg/kg, po; assay type: ADME, organism-based; design: dose 50 mg/kg, route oral; conditions: in vivo
In short: (§2)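 Single dose given orally (10 or 50 mg/kg) or intravenously (10 mg/kg). Serial 300 µL blood samples were taken from the retrobulbar vein. Plasma was quantified by LC-MS. Parameters came from mean plasma concentration by non-compartmental analysis. F is absolute oral bioavailability, assuming linear pharmacokinetics.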

[7] = Clearance in Sprague-Dawley rat at 10 mg/kg, iv; assay type: ADME, organism-based; design: dose 10 mg/kg, route intravenous; conditions: in vivo; in short: as §2
[8] = AUC (0 to infinity) in Sprague-Dawley rat at 10 mg/kg, iv; assay type: ADME, organism-based; design: time infinity, dose 10 mg/kg, route intravenous; conditions: plasma; in short: as §2
Rattus norvegicus [9] = experiment: AUC (0 to infinity) in Sprague-Dawley rat at 10 mg/kg, po; assay type: ADME, organism-based, Plasma; design: time infinity, dose 10 mg/kg, route oral; conditions: in vivo; in short: as §2
[10] = Elimination half life in Sprague-Dawley rat at 50 mg/kg, po; assay type: ADME, organism-based; design: dose 50 mg/kg, route oral; conditions: in vivo, read-out: beta t1/2 (converted); in short: as §2
Rattus norvegicus [11] = experiment: AUC (0 to infinity) in Sprague-Dawley rat at 50 mg/kg, po; assay type: ADME, organism-based, Plasma; design: time infinity, dose 50 mg/kg, route oral; conditions: in vivo; in short: as §2
[12] = Cmax in Sprague-Dawley rat at 50 mg/kg, po; assay type: ADME, organism-based; design: dose 50 mg/kg, route oral; conditions: in vivo; in short: as §2
[13] = Oral bioavailability in Sprague-Dawley rat at 10 mg/kg; assay type: ADME, organism-based; conditions: in vivo; in short: as §2
[14] = Elimination half life in Sprague-Dawley rat at 10 mg/kg, iv; assay type: ADME, organism-based; design: dose 10 mg/kg, route intravenous; conditions: in vivo, read-out: beta t1/2 (converted); in short: as §2
[15] = Cmax in Sprague-Dawley rat at 10 mg/kg, po; assay type: ADME, organism-based; design: dose 10 mg/kg, route oral; conditions: in vivo; in short: as §2
[16] = Tmax in Sprague-Dawley rat at 10 mg/kg, po; assay type: ADME, organism-based; design: dose 10 mg/kg, route oral; conditions: in vivo; in short: as §2
[17] = Elimination half life in Sprague-Dawley rat at 10 mg/kg, po; assay type: ADME, organism-based; design: dose 10 mg/kg, route oral; conditions: in vivo, read-out: beta t1/2 (converted); in short: as §2

Compound | MIC (Staphylococcus aureus [1]) | MIC (Staphylococcus aureus [2]) | MIC (Staphylococcus aureus [3]) | MIC (Enterococcus faecalis) | MIC (Streptococcus pneumoniae) | also measured
Cc1ccc(CN2CCN(c3ccc(N4C[C@H](Cn5ccnn5)OC4=O)cc3F)CC2)o1 | 0.125 µg/mL (≈ 0.284 µM) | 1 µg/mL (≈ 2.27 µM) | 0.125 µg/mL (≈ 0.284 µM) | 2 µg/mL (≈ 4.54 µM) | 2 µg/mL (≈ 4.54 µM) | –
O=C1O[C@@H](Cn2ccnn2)CN1c1ccc(N2CCN(Cc3ccncc3)CC2)c(F)c1 | 0.5 µg/mL (≈ 1.14 µM) | 1 µg/mL (≈ 2.29 µM) | 0.5 µg/mL (≈ 1.14 µM) | 2 µg/mL (≈ 4.57 µM) | 1 µg/mL (≈ 2.29 µM) | –
O=C1O[C@@H](Cn2ccnn2)CN1c1ccc(N2CCN(Cc3ccc(Cl)o3)CC2)c(F)c1 | 0.125 µg/mL (≈ 0.271 µM) | 1 µg/mL (≈ 2.17 µM) | 0.125 µg/mL (≈ 0.271 µM) | 2 µg/mL (≈ 4.34 µM) | 1 µg/mL (≈ 2.17 µM) | –
O=C1O[C@@H](Cn2ccnn2)CN1c1ccc(N2CCN(Cc3cccs3)CC2)c(F)c1 | 0.06 µg/mL (≈ 0.136 µM) | 0.06 µg/mL (≈ 0.136 µM) | 0.06 µg/mL (≈ 0.136 µM) | 2 µg/mL (≈ 4.52 µM) | 0.06 µg/mL (≈ 0.136 µM) | –
Cc1ccsc1CN1CCN(c2ccc(N3C[C@H](Cn4ccnn4)OC3=O)cc2F)CC1 | 1 µg/mL (≈ 2.19 µM) | 4 µg/mL (≈ 8.76 µM) | 1 µg/mL (≈ 2.19 µM) | 4 µg/mL (≈ 8.76 µM) | 4 µg/mL (≈ 8.76 µM) | –
O=Cc1cccc(CN2CCN(c3ccc(N4C[C@H](Cn5ccnn5)OC4=O)cc3F)CC2)c1 | 0.25 µg/mL (≈ 0.538 µM) | 0.125 µg/mL (≈ 0.269 µM) | 0.5 µg/mL (≈ 1.08 µM) | 1 µg/mL (≈ 2.15 µM) | 1 µg/mL (≈ 2.15 µM) | –
Nc1cccc(CN2CCN(c3ccc(N4C[C@H](Cn5ccnn5)OC4=O)cc3F)CC2)c1 | 0.25 µg/mL (≈ 0.554 µM) | 0.5 µg/mL (≈ 1.11 µM) | 0.25 µg/mL (≈ 0.554 µM) | 0.5 µg/mL (≈ 1.11 µM) | 0.5 µg/mL (≈ 1.11 µM) | –
O=C1O[C@@H](Cn2ccnn2)CN1c1ccc(N2CCN(Cc3ccc(Br)s3)CC2)c(F)c1 | 0.06 µg/mL (≈ 0.115 µM) | 0.5 µg/mL (≈ 0.959 µM) | 0.06 µg/mL (≈ 0.115 µM) | 1 µg/mL (≈ 1.92 µM) | 0.5 µg/mL (≈ 0.959 µM) | –
CC(=O)NC[C@H]1CN(c2ccc(N3CCOCC3)c(F)c2)C(=O)O1 [LINEZOLID] | 0.5 µg/mL (≈ 1.48 µM) | 1 µg/mL (≈ 2.96 µM) | 0.5 µg/mL (≈ 1.48 µM) | – | – | ED50 (Staphylococcus aureus [4]): 8.45 mg/kg; ED50 (Staphylococcus aureus [5]): 8.45 mg/kg
O=C1O[C@@H](Cn2ccnn2)CN1c1ccc(N2CCN(Cc3ccc([N+](=O)[O-])o3)CC2)c(F)c1 | 0.06 µg/mL (≈ 0.127 µM) | 0.06 µg/mL (≈ 0.127 µM) | 0.06 µg/mL (≈ 0.127 µM) | 0.25 µg/mL (≈ 0.53 µM) | 0.03 µg/mL (≈ 0.0636 µM) | Tmax [6]: 0.5 h; clearance [7]: 16.2 mL/min/kg; AUC(0-inf) [8]: 18900 ng·h/mL; AUC (Rattus norvegicus [9]): 19400 ng·h/mL; half-life [10]: 1.66 h; AUC (Rattus norvegicus [11]): 139000 ng·h/mL; Cmax [12]: 16900 ng/mL; bioavailability [13]: 103%; half-life [14]: 1.18 h; Cmax [15]: 5440 ng/mL; Tmax [16]: 0.25 h; half-life [17]: 1.51 h
O=Cc1ccc(CN2CCN(c3ccc(N4C[C@H](Cn5ccnn5)OC4=O)cc3F)CC2)cc1 | 0.008 µg/mL (≈ 0.0172 µM) | 0.25 µg/mL (≈ 0.538 µM) | 1 µg/mL (≈ 2.15 µM) | 2 µg/mL (≈ 4.31 µM) | 1 µg/mL (≈ 2.15 µM) | –
